Experimental data reported in ChEMBL document CHEMBL1154112, “Parallel synthesis of potent dopaminergic N-phenyltriazole carboxamides applying a novel click chemistry based phenol linker” (Bioorg Med Chem, 2009).
Active and inactive are the calls of the source. The rule behind the calls is not given here.

Key:
[1] = biological target: D(1A) dopamine receptor (Sus scrofa) (UniProt P50130); experiment: Displacement of [3H]SCH23390 from pig dopamine D1 receptor
Outline: (§1)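 Porcine striatal membranes were incubated with 0.3 nM [3H]SCH 23390 (Kd 0.95 nM). Protein was measured by Lowry against a BSA standard. Test compounds were screened at 100 nM and 1 nM in triplicate. Ki values were derived by nonlinear regression of competition curves, as means of 2–4 experiments each run in triplicate.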

D(3) dopamine receptor [2] = biological target: T1, D(3) dopamine receptor (Homo sapiens, UniProt P35462); experiment: Displacement of [3H]spiperone from human cloned dopamine D3 expressed in CHO cells; format: cell-based; parameters: concentration or dose not given beside the values
T1 sequence (P35462 whole entry): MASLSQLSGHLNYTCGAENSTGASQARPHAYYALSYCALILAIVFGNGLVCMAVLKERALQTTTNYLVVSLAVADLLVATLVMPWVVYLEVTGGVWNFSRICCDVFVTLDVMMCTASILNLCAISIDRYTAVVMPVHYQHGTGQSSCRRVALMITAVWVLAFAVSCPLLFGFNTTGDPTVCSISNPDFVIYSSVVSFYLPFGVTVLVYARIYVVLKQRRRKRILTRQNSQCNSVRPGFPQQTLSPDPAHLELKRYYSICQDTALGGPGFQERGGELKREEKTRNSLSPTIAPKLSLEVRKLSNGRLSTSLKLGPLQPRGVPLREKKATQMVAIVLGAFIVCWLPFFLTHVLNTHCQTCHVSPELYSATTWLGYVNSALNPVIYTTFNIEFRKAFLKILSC
Outline: (§2)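 Competition binding used membranes from CHO cells expressing human D2long, D2short, D3 or D4.4, with 0.5 nM final [3H]spiperone. Screening was run at 100 nM and 1 nM test compound in triplicate. Ki values come from nonlinear regression, as means of 2–4 experiments each run in triplicate.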

D(2) dopamine receptor [3] = biological target: T2, D(2) dopamine receptor (Homo sapiens, UniProt P14416); experiment: Displacement of [3H]spiperone from human cloned dopamine D2-short expressed in CHO cells; format: cell-based; parameters: concentration or dose not given beside the values; outline: as §2
T2 sequence (P14416 whole entry): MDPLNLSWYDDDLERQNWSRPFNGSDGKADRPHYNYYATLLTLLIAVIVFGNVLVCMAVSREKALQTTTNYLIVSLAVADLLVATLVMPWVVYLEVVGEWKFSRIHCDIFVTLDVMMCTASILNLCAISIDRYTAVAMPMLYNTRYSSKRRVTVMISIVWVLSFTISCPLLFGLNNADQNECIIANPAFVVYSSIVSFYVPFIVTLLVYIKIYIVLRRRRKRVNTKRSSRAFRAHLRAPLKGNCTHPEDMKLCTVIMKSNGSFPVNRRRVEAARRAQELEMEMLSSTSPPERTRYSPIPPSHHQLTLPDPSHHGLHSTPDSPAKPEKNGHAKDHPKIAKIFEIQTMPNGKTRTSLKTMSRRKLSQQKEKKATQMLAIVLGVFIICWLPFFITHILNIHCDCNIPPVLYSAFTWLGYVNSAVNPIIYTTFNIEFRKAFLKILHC

Sus scrofa = species: Sus scrofa; experiment: Displacement of [3H]prazosin from pig alpha-1 adrenergic receptor; parameters: concentration or dose not given beside the values
Outline: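 Porcine cortical membranes at 55 µg protein per tube, [3H]prazosin as radioligand (Kd 0.06 nM). Ki obtained by non-linear regression of competition curves, means of 2–4 experiments each run in triplicate; screening run at 10 µM, 100 nM and 1 nM test compound in triplicate.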

D(4) dopamine receptor = biological target: T3, D(4) dopamine receptor (Homo sapiens, UniProt P21917); experiment: Binding affinity to human cloned dopamine D4.4 expressed in CHO cells; format: cell-based
T3 sequence (P21917 whole entry): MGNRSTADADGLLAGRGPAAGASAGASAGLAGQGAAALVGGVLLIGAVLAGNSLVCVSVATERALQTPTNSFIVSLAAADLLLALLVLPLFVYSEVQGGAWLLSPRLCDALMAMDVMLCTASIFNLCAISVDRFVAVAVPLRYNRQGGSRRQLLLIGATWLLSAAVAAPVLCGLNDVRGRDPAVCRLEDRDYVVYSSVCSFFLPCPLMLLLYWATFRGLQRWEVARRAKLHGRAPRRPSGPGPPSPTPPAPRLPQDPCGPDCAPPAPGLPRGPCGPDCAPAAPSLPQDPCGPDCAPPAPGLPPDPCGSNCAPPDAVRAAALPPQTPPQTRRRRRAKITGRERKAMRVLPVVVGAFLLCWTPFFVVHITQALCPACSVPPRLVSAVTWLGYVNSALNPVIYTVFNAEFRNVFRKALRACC

D(2) dopamine receptor [4] = biological target: T2, D(2) dopamine receptor; experiment: Binding affinity to human cloned dopamine D2-short expressed in CHO cells; format: cell-based; outline: as §2
D(2) dopamine receptor [5] = biological target: T2, D(2) dopamine receptor; experiment: Binding affinity to human cloned dopamine D2-long expressed in CHO cells; format: cell-based; outline: as §2
D(3) dopamine receptor [6] = biological target: T1, D(3) dopamine receptor; experiment: Binding affinity to human cloned dopamine D3 expressed in CHO cells; format: cell-based
D(1A) dopamine receptor = D(1A) dopamine receptor (Sus scrofa, UniProt P50130); experiment: Binding affinity to pig dopamine D1 receptor; outline: as §1
Sequence of D(1A) dopamine receptor (P50130 whole entry): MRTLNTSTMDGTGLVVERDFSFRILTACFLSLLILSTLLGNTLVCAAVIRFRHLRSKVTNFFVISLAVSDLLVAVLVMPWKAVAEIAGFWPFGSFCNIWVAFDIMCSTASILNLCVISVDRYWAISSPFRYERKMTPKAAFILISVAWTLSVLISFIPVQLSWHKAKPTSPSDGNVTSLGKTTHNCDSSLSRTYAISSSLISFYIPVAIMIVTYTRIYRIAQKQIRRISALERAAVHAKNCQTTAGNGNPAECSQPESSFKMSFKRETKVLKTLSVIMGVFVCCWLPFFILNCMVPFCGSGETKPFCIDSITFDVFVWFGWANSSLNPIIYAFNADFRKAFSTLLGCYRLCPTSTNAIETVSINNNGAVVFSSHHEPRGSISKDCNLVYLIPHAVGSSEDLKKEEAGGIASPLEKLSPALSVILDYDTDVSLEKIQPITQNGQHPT

[7] = Binding affinity to pig alpha-1 adrenergic receptor; parameters: species or system Sus scrofa
Outline: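 Alpha1 binding used porcine cortical membranes with [3H]prazosin (KD 0.06 nM). Protein was measured by Lowry against a BSA standard. Ki came from nonlinear regression of competition curves, as the mean of 2–4 experiments each run in triplicate.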

D(2) dopamine receptor [8] = biological target: T2, D(2) dopamine receptor; experiment: Displacement of [3H]spiperone from human cloned dopamine D2-long expressed in CHO cells; format: cell-based; outline: as §2
[9] = biological target: T4, D(4) dopamine receptor (Homo sapiens) (UniProt P21917); experiment: Displacement of [3H]spiperone from human cloned dopamine D4.4 expressed in CHO cells; format: cell-based; outline: as §2
T4 sequence (whole entry): T3 sequence (P21917 whole entry)

Sequence of D(1A) dopamine receptor (Sus scrofa) (P50130 whole entry): as above

SMILES | Activity [1] | Activity (D(3) dopamine receptor [2]) [%] | Activity (D(2) dopamine receptor [3]) [%] | Activity (Sus scrofa) [%] | Ki (D(4) dopamine receptor) [nM] | Ki (D(2) dopamine receptor [4]) [nM] | Ki (D(2) dopamine receptor [5]) [nM] | Ki (D(3) dopamine receptor [6]) [nM] | Ki (D(1A) dopamine receptor) [nM] | Ki [7] [nM] | Activity (D(2) dopamine receptor [8]) [%] | Activity [9] [%]
COc1ccccc1N1CCN(CCCCNC(=O)c2cn(-c3ccc([N+](=O)[O-])cc3)nn2)CC1 | inactive | 58 | 38 | 73 |  |  |  |  |  |  |  | 
O=C(CCCc1cn(-c2ccc([N+](=O)[O-])cc2)nn1)NCCCCN1CCN(c2ccccc2Cl)CC1 | inactive | 51 |  | 64 |  |  |  |  |  |  |  | 
O=C(NCCCCN1CCN(c2ccccc2Cl)CC1)c1cn(-c2ccc([N+](=O)[O-])cc2)nn1 | inactive | 61 |  | 61 |  |  |  |  |  |  |  | 
COc1ccccc1N1CCN(CCNC(=O)CCCc2cn(-c3ccc([N+](=O)[O-])cc3)nn2)CC1 | inactive |  |  | 43 |  |  |  |  |  |  |  | 
COc1ccc(-n2cc(CCCC(=O)NCCCCN3CCN(c4cccc(Cl)c4Cl)CC3)nn2)cc1 | inactive | 71 | 43 |  | 200 | 42 | 120 | 9.3 | 1800 | 42 |  | 
COc1ccc(-n2cc(CCCC(=O)NCCCCN3CCN(c4ccccc4Cl)CC3)nn2)cc1 | inactive | 38 |  | 58 |  |  |  |  |  |  |  | 
COc1ccc(-n2cc(C(=O)NCCCCN3CCN(c4ccccc4Cl)CC3)nn2)cc1 | inactive | 58 |  | 55 |  |  |  |  |  |  |  | 
COc1ccc(-n2cc(C(=O)NCCN3CCN(c4cccc(Cl)c4Cl)CC3)nn2)cc1 | inactive | 40 |  | 39 |  |  |  |  |  |  |  | 
COc1ccccc1N1CCN(CCCCNC(=O)CCCc2cn(-c3ccc([N+](=O)[O-])cc3)nn2)CC1 | inactive | 51 | 52 | 83 |  |  |  |  |  |  | 39 | 
O=C(CCCc1cn(-c2ccc([N+](=O)[O-])cc2)nn1)NCCN1CCN(c2cccc(Cl)c2Cl)CC1 | inactive | 39 |  |  |  |  |  |  |  |  |  | 37
COc1ccc(-n2cc(CCCC(=O)NCCCCN3CCN(c4ccccc4OC)CC3)nn2)cc1 | inactive | 46 | 33 | 72 |  |  |  |  |  |  |  | 
COc1ccc(-n2cc(CCCC(=O)NCCN3CCN(c4ccccc4OC)CC3)nn2)cc1 | inactive |  |  | 56 |  |  |  |  |  |  |  | 
COc1ccc(-n2cc(C(=O)NCCN3CCN(c4ccccc4OC)CC3)nn2)cc1 | inactive |  |  | 56 |  |  |  |  |  |  |  | 
COc1ccccc1N1CCN(CCNC(=O)c2cn(-c3ccc([N+](=O)[O-])cc3)nn2)CC1 | inactive |  |  | 80 | 140 | 470 | 750 | 4.9 | 4100 | 6.5 |  | 
COc1ccc(-n2cc(C(=O)NCCCCN3CCN(c4cccc(Cl)c4Cl)CC3)nn2)cc1 | inactive | 76 |  |  | 320 | 68 | 44 | 4.9 | 1700 | 46 |  | 
O=C(NCCN1CCN(c2cccc(Cl)c2Cl)CC1)c1cn(-c2ccc([N+](=O)[O-])cc2)nn1 | inactive | 52 |  | 47 |  |  |  |  |  |  |  | 
O=C(NCCCCN1CCN(c2cccc(Cl)c2Cl)CC1)c1cn(-c2ccc([N+](=O)[O-])cc2)nn1 | inactive | 95 | 53 | 48 | 280 | 53 | 49 | 1 | 810 | 17 | 33 | 
COc1ccc(-n2cc(C(=O)NCCCCN3CCN(c4ccccc4OC)CC3)nn2)cc1 | inactive | 57 |  | 64 |  |  |  |  |  |  |  | 
COc1ccc(-n2cc(CCCC(=O)NCCN3CCN(c4cccc(Cl)c4Cl)CC3)nn2)cc1 | inactive | 42 |  |  |  |  |  |  |  |  |  | 41
O=C(CCCc1cn(-c2ccc([N+](=O)[O-])cc2)nn1)NCCCCN1CCN(c2cccc(Cl)c2Cl)CC1 | inactive | 76 | 43 |  | 240 | 47 | 83 | 5.7 | 2200 | 28 |  | 
